# Experimental data: ChEMBL document CHEMBL1772946, “Identification and initial SAR of silybin: an Hsp90 inhibitor” (Bioorg Med Chem Lett, 2011)
# The source made the active and inactive calls. No cut-off for these calls is given here.
# Key:
# SK-BR-3 = assay: Antiproliferative activity against estrogen receptor-deficient human SKBR3 cells expressing HER2; type: functional
# Summary of the method: (§1)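 Cell proliferation assay against SKBr3 (ER-negative, HER2-overexpressing) and MCF-7 (ER-positive) breast cancer cells. Values are mean ± standard deviation of at least two separate experiments, each performed in triplicate.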
# MCF7 = assay: Antiproliferative activity against human MCF7 cells expressing estrogen receptor; type: functional; summary of the method: as §1
# [1] = target: T1, Heat shock protein HSP90 (Homo sapiens) (UniProt P07900+P08238); assay: Inhibition of Hsp90 in human MCF7 cells assessed as Raf degradation after 24 hrs by Western blot analysis; type: cell-based
# Summary of the method: (§2)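 MCF-7 breast cancer cells were treated for 24 h with a range of compound concentrations. Cell lysates were probed by Western blot for Her2, Raf, Akt and Hsp90, with actin as a non-client control.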
# [2] = target: T1, Heat shock protein HSP90 (Homo sapiens); assay: Inhibition of Hsp90 in human MCF7 cells assessed as Her2 degradation after 24 hrs by Western blot analysis; type: cell-based; summary of the method: as §2
# [3] = target: T1, Heat shock protein HSP90 (Homo sapiens); assay: Inhibition of Hsp90 in human MCF7 cells assessed as Akt degradation after 24 hrs by Western blot analysis; type: cell-based; summary of the method: as §2
# [4] = target: T1, Heat shock protein HSP90 (Homo sapiens); assay: Inhibition of Hsp90 in human MCF7 cells assessed as degradation after 24 hrs by Western blot analysis
# [5] = target: T2, Heat shock protein HSP 90 (Oryctolagus cuniculus) (UniProt P11500); conditions: 1 ug/ml
# T2 sequence (whole entry): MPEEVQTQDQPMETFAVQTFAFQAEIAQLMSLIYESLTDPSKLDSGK
# [6] = target: T2, Heat shock protein HSP 90 (Oryctolagus cuniculus); conditions: 1 ug/ml; remark: listed apart in the source
# Oryctolagus cuniculus = species on record: Oryctolagus cuniculus; assay: Inhibition of Hsp90/Cdc37 interaction with [35S]-labeled His-tagged […] in rabbit reticulocyte lysate at 2 mM by Western blot analysis
# [7] = target: T2, Heat shock protein HSP 90 (Oryctolagus cuniculus); assay: Inhibition of Hsp90-dependent activation of [35S]-labeled His-tagged […] in rabbit reticulocyte lysate at 2 mM by anti-His-tag pull down assay
# [8] = target: T1, Heat shock protein HSP90 (Homo sapiens); assay: Inhibition of Hsp90 in human MCF7 cells assessed as Her2 degradation at 50 to 1000 uM by Western blot analysis; type: cell-based
# [9] = target: T2, Heat shock protein HSP 90 (Oryctolagus cuniculus); assay: Inhibition of Hsp90-dependent maturation of [35S]-labeled His-tagged […] in rabbit reticulocyte lysate at 2 mM by anti-His-tag pull down assay
# [10] = target: T1, Heat shock protein HSP90 (Homo sapiens); assay: Inhibition of Hsp90 in human MCF7 cells assessed as Raf degradation at 50 to 1000 uM by Western blot analysis; type: cell-based
# [11] = target: T2, Heat shock protein HSP 90 (Oryctolagus cuniculus); assay: Inhibition of Hsp90-dependent activation of [35S]-labeled His-tagged […] in rabbit reticulocyte lysate by anti-His-tag pull down assay
# [12] = target: T1, Heat shock protein HSP90 (Homo sapiens); assay: Inhibition of Hsp90 in human MCF7 cells assessed as Akt degradation at 50 to 1000 uM by Western blot analysis; type: cell-based
# [13] = target: T1, Heat shock protein HSP90 (Homo sapiens); assay: Inhibition of Hsp90 in human MCF7 cells assessed as Hsp90 degradation at 50 to 1000 uM by Western blot analysis; type: cell-based
SMILES,Activity (SK-BR-3) [µM],Activity (MCF7) [µM],further results
COc1cc(C2Oc3cc([C@H]4Oc5cc(O)cc(O)c5C(=O)[C@@H]4O)ccc3OC2CO)ccc1O (stereo in doubt) [SILIBININ],197,222.8,–
COc1cc(C2Oc3cc(C4CC(=O)c5cc(O)ccc5O4)ccc3OC2CO)ccc1O (configuration not stated),15.63,15.62,inhibition [1]: Dose-dependent effect; inhibition [2]: Dose-dependent effect; inhibition [3]: Dose-dependent effect; inhibition [4]: Dose-dependent effect
COc1cc(C2Oc3cc(C4Oc5cc(O)ccc5C(=O)C4O)ccc3OC2CO)ccc1O (configuration not stated),16.04,11.92,–
COc1cc(C2Oc3cc(C4Oc5ccccc5C(=O)C4O)ccc3OC2CO)ccc1O (configuration not stated),11.12,13.42,inhibition [1]: Dose-dependent effect; inhibition [2]: Dose-dependent effect; inhibition [3]: Dose-dependent effect; inhibition [4]: Dose-dependent effect
O=C1c2c(O)cc(O)cc2OC(c2ccc3c(c2)OC(c2ccc(O)cc2)C(CO)O3)C1O (configuration not stated),210.6,138.7,–
COc1cc(C2Oc3cc(C4CC(=O)c5ccccc5O4)ccc3OC2CO)ccc1O (configuration not stated),16.25,13.66,–
COc1cc(C2Oc3cc([C@H]4Oc5cc(O)cc(O)c5C(=O)[C@@H]4O)ccc3OC2CO)ccc1O (stereo in doubt; 24) [SILIBININ],196.3,196.4,–
COc1cc(C2Oc3cc(C4Oc5ccc(O)cc5C(=O)C4O)ccc3OC2CO)ccc1O (configuration not stated),13.41,17.8,–
COc1cc(C2Oc3cc(C4Oc5cccc(O)c5C(=O)C4O)ccc3OC2CO)ccc1O (configuration not stated),11.9,17.66,–
COC1=C2C[C@@H](C)C[C@H](OC)[C@H](O)[C@@H](C)/C=C(\C)[C@H](OC(N)=O)[C@@H](OC)/C=C\C=C(/C)C(=O)NC(=CC1=O)C2=O,–,–,inhibition [5]: Active; inhibition [6]: Active
COc1cc(C2Oc3cc(/C=C/C(=O)c4cc(O)ccc4O)ccc3OC2CO)ccc1O (configuration not stated),35.84,12.17,–
COc1cc(C2Oc3cc(C4CC(=O)c5c(O)cc(O)cc5O4)ccc3OC2CO)ccc1O (configuration not stated),101.2,104.2,–
COc1cc(C2Oc3cc(C4CC(=O)c5ccc(O)cc5O4)ccc3OC2CO)ccc1O (configuration not stated),41.91,41.58,–
COc1cc(C2Oc3cc(C4CC(=O)c5c(O)cccc5O4)ccc3OC2CO)ccc1O (configuration not stated),47.73,50.32,–
COc1cc(C2Oc3cc(/C=C/C(=O)c4c(O)cccc4O)ccc3OC2CO)ccc1O (configuration not stated),25.03,22.58,–
COc1cc(C2Oc3cc(/C=C/C(=O)c4ccc(O)cc4O)ccc3OC2CO)ccc1O (configuration not stated),37.14,16.91,–
COc1cc(C2Oc3cc([C@H]4Oc5cc(O)cc(O)c5C(=O)[C@@H]4O)ccc3OC2CO)ccc1O (stereo in doubt),–,–,inhibition (Oryctolagus cuniculus): inactive; inhibition [7]: Active; inhibition [8]: Active; inhibition [9]: Active; inhibition [10]: Active; inhibition [11]: Dose-dependent effect; inhibition [12]: Active; inhibition [13]: Active
COc1cc(C2Oc3cc(/C=C/C(=O)c4ccccc4O)ccc3OC2CO)ccc1O (configuration not stated),19.87,12.07,–
COc1cc(C2Oc3cc(/C=C/C(=O)c4c(O)cc(O)cc4O)ccc3OC2CO)ccc1O (configuration not stated),111.4,109.3,–
